# Screens from PubChem.
# In the library only some 3.7% were active in any assay of this set; here they are far more common.
# UPR CHOP act: apoptotic UPR (CHOP) activation; CHO-CHOP luciferase reporter, luminescence; percent of tunicamycin response over DMSO baseline; activation, % at 10 µM; 330,000 tested, 0.34% active;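 active means at 10 µM dose, activation of 40% or more, normalized to positive control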;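 further: 100% = tunicamycin at 10 µg/mL and 0% = DMSO alone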
#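 Assay system: CHO-CHOP cells, stable luciferase reporter of PERK-eIF2a-CHOP signalling / Buffer or medium: F12 plus 10% serum / Compound dosing: one dose, 10 µM in 0.5% DMSO / Times: 6 h compound treatment, 37 °C / Technique: luciferase luminescence / Read-out: % reporter activation, DMSO baseline versus tunicamycin full activation / Benchmarks: tunicamycin and DMSO controls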
# Dynein transport: blocks dynein driven cargo transport along microtubules | AID 1381 | 3617.4 mouse cells, GR-EGFP nuclear translocation imaging; test concentration mostly 20 µM; stimulated with dexamethasone, 1 µM; hits give low values | 220,000 tested, 0.47% active | z-score, hits read low;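 active means plate z-score of nuclear minus cytoplasmic receptor signal below a set negative limit, without overly bright fluorescence or cell loss, cut at about -3.5 in these data, passing the limit was not always enough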;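 further: z-score of nuclear minus cytoplasmic ring GR-EGFP intensity difference per well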
#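 Buffer or medium: Induction medium lacking tetracycline, stripped serum | Also added: Dexamethasone agonist, 1.0 µM final, for 30 min | Timing: 48 h induction, 1 h compound, 30 min dex at 37 °C | Detection: Formaldehyde fixation, Hoechst nuclear stain, 10x automated fluorescence imaging | Measure: Nuclear versus cytoplasmic GR-EGFP signal, averaged per well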
# XBP1 UPR activ: adaptive UPR (XBP1) activation; CHO-XBP1 luciferase reporter, IRE1-XBP1 UPR activation, luminescence; percent of tunicamycin response, DMSO as zero; activation, % at 20 µM; 330,000 tested, 0.33% active; AID 463104;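 active means versus positive control, 20 µM dose yields 30% or more activation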;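 further: 100% = tunicamycin at 10 µg/mL and 0% = DMSO only wells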
#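 incubation = overnight seeding at 37 °C, 6 h compound treatment at 37 °C | assay system = CHO-XBP1 cells stably carrying IRE1-XBP1-driven luciferase reporter | input = 1000 cells per well | detection = luciferase luminescence | dosing = single point, 20 µM final compound, 1% DMSO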
# B2AR ag: human beta-2 adrenergic receptor agonism by FAP; P07550; Am2.2-beta2AR cells, FAP receptor internalization, flow cytometry; response, % (test concentration not listed); 340,000 tested, 0.43% active;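 active means response above a set limit, near 3 SD of response in nonfluorescent compounds, cut at about 42% in these data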
# Target sequence (P07550 whole entry, looked up): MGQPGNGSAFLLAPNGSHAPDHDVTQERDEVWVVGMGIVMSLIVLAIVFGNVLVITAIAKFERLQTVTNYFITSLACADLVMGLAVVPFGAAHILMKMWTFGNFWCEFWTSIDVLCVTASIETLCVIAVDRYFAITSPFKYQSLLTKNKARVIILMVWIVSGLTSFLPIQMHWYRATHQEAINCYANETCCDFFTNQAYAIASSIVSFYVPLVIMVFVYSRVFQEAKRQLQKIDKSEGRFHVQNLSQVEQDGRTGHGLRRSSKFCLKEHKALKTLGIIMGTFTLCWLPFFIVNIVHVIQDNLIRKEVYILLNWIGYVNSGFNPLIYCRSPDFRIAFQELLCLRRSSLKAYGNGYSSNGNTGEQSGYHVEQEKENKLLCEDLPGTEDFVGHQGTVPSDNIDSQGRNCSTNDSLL
# Mdm2-MdmX inh: disrupts the human Mdm2-MdmX interaction | 330,000 tested, 3% active | inhibition, % at 8 µM | SaOS-2 split-luciferase Mdm2/MdmX complementation, luminescence | AID 485346;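 active means inhibition of at least 50% at 8 µM in the primary screen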
# MDM2 E3 inh: inhibitors of human Mdm2 E3 ubiquitin ligase; signal enhancement, % at 5 µM; 210,000 tested, 0.11% active; AID 1230; cell-based MDM2 ubiquitination luciferase reporter, 2 h; 0 = plate control, 100 = twice control, blank-subtracted;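 active means signal enhancement of 30% or more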;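 further: luminescence tracks abundance of the self-degrading MDM2-luciferase fusion protein; higher signal means inhibition of MDM2 E3 ligase activity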
#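 Assay system: mammalian cells stably expressing self-ubiquitinating, self-degrading MDM2 E3–luciferase fusion. Quantity: 2000 cells in each well. Medium: DMEM culture medium. Compound dosing: single-point 5 µM. Timing: cell settling 4 h, compound treatment 2 h, both 37 °C. Technique: luciferase luminescence. Read-out basis: percent signal gain over controls, blank-subtracted. Benchmarks: plate controls and plate blanks.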
# Mdm2-MdmX conf: human Mdm2/MdmX binding inhibition, confirmed; shares compounds with Mdm2-MdmX inh; luminescent assay; inhibition, % at 8 µM; 10,000 tested, 55% active; AID 489028; in the data active means inhibition above about 40%
# FLuc counter: full-length luciferase inhibition in Mdm2/MdmX counter-screen; 6,200 tested, 77% active; SaOS-2 full-length luciferase counterscreen, luminescence; shares compounds with Mdm2-MdmX inh; inhibition, % at 8 µM;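 active means mean inhibition at 8 µM reaching about 37%, which flags the compound as non-specific, limit read from the data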;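 further: p53-null SaOS-2 cells with luciferase driven by a doxycycline-inducible promoter; compound on cells about two nights before reading with doxycycline added after day one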
# An asterisk follows results filed as active; . = not tested or not shown.
SMILES,UPR CHOP act,Dynein transport,XBP1 UPR activ,B2AR ag,Mdm2-MdmX inh,MDM2 E3 inh,Mdm2-MdmX conf,FLuc counter
CCOc1ccc(Nc2cc3n(c(=O)n2)CCc2cc(OC)c(OC)cc2-3)cc1,1,.,13,2,51*,.,6,.
C=CCNC(=O)c1cc(-c2ccncc2)nc2c(C)cc(C)cc12,1,.,-3,-2,9,.,.,.
O=C(Nc1ccccn1)c1ccc(Cl)s1,3,.,2,-2,-36,.,.,.
Cn1c(=O)[nH]c(=O)c2c1nc(CN1CCN(c3cccc(Cl)c3)CC1)n2CCCc1ccccc1,2,0.12,2,8,9,-10,.,.
CCC(C(=O)Nc1ccc(S(=O)(=O)Nc2ncccn2)cc1)c1ccccc1 (stereo unspecified),-1,.,-5,0,6,.,.,.
C#CCn1c(S(=O)(=O)Cc2ccc(C)cc2)nc(-c2ccccc2)c1-c1ccccc1,4,-1.2,0,2,95*,-12,81*,55*
COc1ccc2cc3c(N)nn(C(=O)Cc4ccc(Cl)cc4)c3nc2c1,1,2.3,-2,10,73*,-7,59*,48*
COc1cccc(/C=N/n2c(N)c(S(=O)(=O)c3cccs3)c3nc4ccccc4nc32)c1OC,6,0.67,9,14,83*,-24,27,.
Cc1nc(Nc2cccc(C(F)(F)F)c2)nc2c1C(=O)CC(C)C2 (stereo unspecified),5,1,6,-8,54*,-11,12,.
CCOC(=O)C1CCN(C(=O)/C=C/c2ccc3c(c2)OCO3)CC1,5,.,-2,4,-21,.,.,.
CCN(C[C@H]1N[C@@](CC)(C(=O)OC)[C@H]2C(=O)N(Cc3ccccc3)C(=O)[C@@H]12)C(=O)Nc1ccc(Cl)cc1,2,.,-3,-3,60*,.,62*,58*
CCC(=O)N1CCc2cc(S(=O)(=O)CCC(=O)Nc3cccc(C)n3)ccc21,2,0.11,-1,0,12,-5,.,.
COc1ccc(N(CC2CO2)S(=O)(=O)c2ccc(C)cc2)cc1 (stereo unspecified),3,.,0,-7,-6,.,.,.
COc1cc(OC)cc(-c2c(C#Cc3ccsc3)c3cc(-c4cc(F)cc(F)c4)ccc3n2C)c1,-1,.,4,5,-4,.,.,.
CCCCCCC(=O)N(O)C1CC(=O)N(c2ccc(C)cc2)C1=O (stereo unspecified),0,1,1,10,22,-23,.,.
CCOc1ccc(N2CC(C(=O)Nc3ccncc3)CC2=O)cc1 (stereo unspecified),0,.,3,8,9,.,.,.
Cc1cc(C(=O)CSc2nc(N)cc(=O)[nH]2)ccc1F,0,.,2,-3,-17,.,.,.
CSc1c(CC(=O)Nc2ccc(F)cc2)n(Cc2ccccc2)c2ccccc12,0,-0.32,2,10,86*,-9,18,.
Oc1[nH]c2ccc(Br)cc2c1N=Nc1ccc(F)cc1,3,.,-2,6,11,.,.,.
Cc1ccc(OCC(=O)Nc2ccncc2)c(C)c1,3,.,-5,4,-11,.,.,.
COc1ccc(-c2ccc(C(C)=O)cc2)cc1[C@H]1[C@H]2C=CC[C@@H](C)[C@@H]2C(=O)N1Cc1ccccc1,1,-0.27,3,2,58*,-1,11,.
Cc1cc(SC#N)cc(C)c1NC(=O)CCl,4,-2.4,23,35,59*,-14,49*,34
Cc1cc(C)nc(NC(=S)NC(=O)c2ccccc2F)n1,1,.,-1,-8,10,.,.,.
Cc1ccc2c(c1)c1c3n2CCN(C(=O)CCl)C3CCC1 (stereo unspecified),26,.,1,4,51*,.,18,92*
COc1ccc(-c2cc(C(=O)N(C)CC(=O)Nc3ccccc3Br)c3ccccc3n2)cc1OC,3,.,-1,18,56*,.,49*,80*
SMILES,UPR CHOP act,Dynein transport,XBP1 UPR activ,B2AR ag,Mdm2-MdmX inh,MDM2 E3 inh,Mdm2-MdmX conf,FLuc counter
O=C1[C@H](Oc2ccccc2)[C@@H](c2ccccc2)N1c1ccncc1,21,.,-2,6,50*,.,-1,.
COc1ccccc1CCCNC(=O)C1CCC(=O)N(Cc2ccccc2F)C1 (stereo unspecified),4,.,4,3,-55,.,.,.
CCN(c1ccccc1)S(=O)(=O)c1cc(NC(=O)Nc2ccccc2C#N)ccc1Cl,0,0.33,0,-19,-34,-8,.,.
CC1CCN(S(=O)(=O)c2ccc(NC(=O)c3ccccc3F)cc2)CC1,1,.,0,1,5,.,.,.
O=S(=O)(c1ccc(OC(F)(F)F)cc1)N1CCCC(N2CCOCC2)C1 (stereo unspecified),0,.,0,-7,8,.,.,.
C/C(=N\NC(=S)Nc1ccc(F)cc1)c1ccc2c(c1)OCCO2,7,0.34,3,-14,64*,-10,62*,56*
O=C(Nc1ccc(NC(=O)c2ccco2)cc1)c1ccco1,3,.,-3,4,-17,.,.,.
C=CCOc1cccc(C(=O)/C=C2/C(=O)Nc3ccccc32)c1,86*,.,0,78*,86*,.,25,.
c1cc2c(cc1C1=NNC(=NC3CC3)SC1)OCCO2,-10,0.22,-15,-7,92*,-93,86*,56*
CS(=O)(=O)N(CC(=O)O)Cc1cccc(CN(CC(=O)O)S(C)(=O)=O)c1,-2,.,-1,5,-10,.,.,.
COc1cccc(/C=N/NC(=O)c2nc(-c3ccccc3)cc(-c3ccccc3)n2)c1,9,-0.22,-3,6,42,0,.,.
CCCC1=Nc2cc(C(=O)NCCCOCC)ccc2Sc2ccccc21,-3,1.6,11,19,60*,-1,72*,124*
CC(C)(C)OC(=O)NCc1ccc(CNC(=O)c2nc[nH]c2C(=O)N2CCN(C(=O)OC(C)(C)C)CC2)cc1,-1,.,-3,15,33,.,.,.
COc1cc(OC)cc(C(=O)Nc2ccc(S(=O)(=O)N3CCOCC3)cc2)c1,-1,.,-5,7,25,.,.,.
Cc1ccc2nc(NC(=O)C3CCN(S(=O)(=O)c4cccc5nsnc45)CC3)sc2c1,3,0.44,-1,24,55*,-21,18,.
COc1ccc(CC(O)COS(N)(=O)=O)cc1 (stereo unspecified),0,.,2,4,-22,.,.,.
